# Assay results: ChEMBL document CHEMBL3352378, “Novel carbazole inhibits phospho-STAT3 through induction of protein-tyrosine phosphatase PTPN6” (J Med Chem, 2014)
# The source made the active and inactive calls. No cut-off for these calls is given here.
# Target: Signal transducer and activator of transcription 3 (Homo sapiens) (UniProt P40763)
# Test: Inhibition of STAT3C-mediated transcription in human Hs578T cells at 1 uM after 24 hrs by luciferase reporter gene assay
# Assay type: cell-based
# Conditions: Hs-578T
# Method in brief: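 HS578T cells co-transfected with a constitutively active STAT3 (STAT3C) expression vector and the APRE-Luc reporter. Treated at 1 μM for 24 h, with JAK2 inhibitor AZD1480 for comparison. Luciferase measured; mean ± SD of triplicates.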
# Sequence of Signal transducer and activator of transcription 3 (Homo sapiens) (P40763 whole entry): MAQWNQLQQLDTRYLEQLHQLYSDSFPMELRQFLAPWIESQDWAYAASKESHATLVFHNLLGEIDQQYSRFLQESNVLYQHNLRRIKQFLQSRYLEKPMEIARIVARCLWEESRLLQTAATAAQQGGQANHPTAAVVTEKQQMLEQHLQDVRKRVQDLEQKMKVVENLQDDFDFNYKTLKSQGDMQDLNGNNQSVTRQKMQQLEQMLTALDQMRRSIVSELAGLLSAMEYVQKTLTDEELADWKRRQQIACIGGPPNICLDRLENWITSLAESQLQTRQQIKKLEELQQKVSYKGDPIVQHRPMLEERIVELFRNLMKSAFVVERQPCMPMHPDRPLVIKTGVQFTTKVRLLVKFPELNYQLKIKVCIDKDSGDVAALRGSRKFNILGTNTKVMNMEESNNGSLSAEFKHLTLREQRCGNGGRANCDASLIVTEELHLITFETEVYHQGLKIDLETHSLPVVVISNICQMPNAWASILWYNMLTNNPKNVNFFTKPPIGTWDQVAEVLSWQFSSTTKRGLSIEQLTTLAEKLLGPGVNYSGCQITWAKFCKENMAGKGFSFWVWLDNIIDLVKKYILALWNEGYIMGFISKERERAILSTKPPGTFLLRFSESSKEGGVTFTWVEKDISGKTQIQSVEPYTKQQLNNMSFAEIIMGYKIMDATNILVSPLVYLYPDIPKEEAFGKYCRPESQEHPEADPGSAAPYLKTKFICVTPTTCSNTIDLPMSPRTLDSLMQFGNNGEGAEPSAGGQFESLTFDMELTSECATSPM
smiles,measurement,value
Cc1cc(Nc2nc(N[C@@H](C)c3ncc(F)cn3)ncc2Cl)[nH]n1,inhibition,Active
